Assay results published in ChEMBL document CHEMBL1152519, “Synthesis, structural activity-relationships, and biological evaluation of novel amide-based allosteric binding site antagonists in NR1A/NR2B N-methyl-D-aspartate receptors” (Bioorg Med Chem, 2009).
The source made the active and inactive calls. The calls are words filed in the database; no cut-off is given here.

Experiments:
[1] = target: Glutamate receptor ionotropic, NMDA 1/NMDA 2B (Mus musculus) (UniProt P35438+Q01097); assay: Antagonist activity at mouse recombinant NR1/NR2B receptor expressed in Xenopus laevis oocytes assessed as inhibition of glutamate/glycine-induced current at 3 uM by two electrode voltage clamp method; type: functional, cell-based; conditions: Oocyte
[2] = target: Glutamate NMDA receptor; Grin1/Grin2a (Rattus norvegicus, UniProt P35439+Q00959); assay: Antagonist activity at rat recombinant NR1/NR2A receptor expressed in Xenopus laevis oocytes assessed as inhibition of glutamate/glycine-induced current by two electrode voltage clamp method; type: functional, cell-based, Oocyte
Method in brief: (§1)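 Xenopus oocytes expressing NR1/NR2 (wild type or amino terminal domain deletion mutant) recorded by TEVC at −40 mV, room temperature, pH 7.4–7.6, with EDTA 10 μM. Maximal glutamate/glycine applied alone, then with 5–8 successive compound concentrations. Leak-corrected; responses under 50 nA excluded. IC50 from fitted composite curve. NR1/NR2A oocytes were pre-incubated in 50 μM BAPTA-AM.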

[3] = target: Glutamate NMDA receptor; Grin1/Grin2c (Rattus norvegicus, UniProt P35439+Q00961); assay: Antagonist activity at rat recombinant NR1/NR2C receptor expressed in Xenopus laevis oocytes assessed as inhibition of glutamate/glycine-induced current by two electrode voltage clamp method; type: functional, cell-based, Oocyte; method in brief: as §1
[4] = target: Glutamate receptor ionotropic, kainate 2 (Rattus norvegicus) (UniProt P42260); assay: Antagonist activity at rat recombinant GluR6 expressed in Xenopus laevis oocytes assessed as inhibition of concanavalin A/glutamate-induced current at 3 uM by two electrode voltage clamp method; type: functional, cell-based; conditions: Oocyte
Method in brief: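 Oocytes expressing homomeric GluR6 (5–10 ng cRNA) pretreated 5 min with 10 μM concanavalin-A. Currents evoked by 100 μM glutamate at −40 mV, with or without 3 μM compound, and given as percent of control. Mean ± SEM of 4–10 oocytes; paired t-test.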

[5] = target: Glutamate receptor 1 (Rattus norvegicus) (UniProt P19490); assay: Antagonist activity at rat recombinant GluR1 expressed in Xenopus laevis oocytes assessed as inhibition of glutamate-induced current at 3 uM by two electrode voltage clamp method; type: functional, cell-based; conditions: Oocyte
Method in brief: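 GluR1 homomers expressed from 5–10 ng cRNA in Xenopus oocytes. Clamped at −40 mV. Currents evoked by 100 μM glutamate with 3 μM compound, expressed as % of control without compound. Mean ± SEM, 4–10 oocytes; paired t-test.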

[6] = target: Glutamate NMDA receptor; Grin1/Grin2b (Rattus norvegicus) (UniProt P35439+Q00960); assay: Antagonist activity at rat recombinant NR1/NR2B receptor expressed in Xenopus laevis oocytes assessed as voltage-independent inhibition of glutamate/glycine-induced current at 0.054 uM by two electrode voltage clamp method; type: functional, cell-based; conditions: Oocyte
Method in brief: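 Rat NR1/NR2B oocytes were voltage clamped and the current–voltage relation recorded for 50 μM glutamate plus 30 μM glycine, with and without 0.054 μM compound coapplied; n = 5.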

[7] = target: T1, Glutamate NMDA receptor; Grin1/Grin2b (Rattus norvegicus, UniProt P35439+Q00960); assay: Antagonist activity at wild type rat NR1/NR2B receptor expressed in Xenopus laevis oocytes assessed as inhibition of glutamate/glycine-induced current by two electrode voltage clamp method; type: functional, cell-based, Oocyte; method in brief: as §1
[8] = Antagonist activity at rat NR1/NR2B receptor deltaATD mutant expressed in Xenopus laevis oocytes assessed as inhibition of glutamate/glycine-induced current by two electrode voltage clamp method; type: functional, cell-based; conditions: Oocyte; method in brief: as §1
[9] = target: Glutamate receptor ionotropic, NMDA 2B (Mus musculus, UniProt P35438+Q01097, D101A); assay: Antagonist activity at mouse NR1/NR2B receptor D101A mutant expressed in Xenopus laevis oocytes assessed as inhibition of glutamate/glycine-induced current by two electrode voltage clamp method; type: functional, cell-based, Oocyte
Method in brief: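 Oocytes express NR1/NR2B amino-terminal-domain mutants (mouse D101A point mutant; rat ATD deletion). Concentration–effect curves were recorded by two-electrode voltage clamp at −40 mV and 23 °C, with 50 μM glutamate plus 30 μM glycine. Each step is compound plus agonists, expressed relative to agonists alone.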

[10] = target: T1, Glutamate NMDA receptor; Grin1/Grin2b; assay: Antagonist activity at rat recombinant NR1/NR2B receptor expressed in frog oocytes assessed as inhibition of glutamate/glycine-induced current by two electrode voltage clamp method; type: functional, cell-based, Oocyte; method in brief: as §1
[11] = target: Ionotropic glutamate receptor NMDA 1/2D (Rattus norvegicus) (UniProt P35439+Q62645); assay: Antagonist activity at rat recombinant NR1/NR2D receptor expressed in Xenopus laevis oocytes assessed as inhibition of glutamate/glycine-induced current at 3 uM by two electrode voltage clamp method relative to control; type: functional, cell-based; conditions: Oocyte
Method in brief: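 Xenopus oocytes injected with NR1-1a (3–5 ng) plus NR2A, 2B, 2C or 2D cRNA (7–10 ng), kept at 15 °C. Voltage clamp at −40 mV. Responses to 50 μM glutamate + 30 μM glycine with 3 μM compound, as % of response without compound. NR2A oocytes pre-loaded with 50 μM BAPTA-AM. Mean ± SEM, 4–10 oocytes; paired t-test.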

[12] = target: Glutamate receptor ionotropic, NMDA 2B (Rattus norvegicus, UniProt Q00960); assay: Displacement of [3H]ifenprodil form NR2B receptor in Wistar rat cerebral cortex membrane; type: tissue-based
[13] = target: Glutamate receptor ionotropic, NMDA 1/NMDA 2B (Mus musculus, UniProt P35438+Q01097); assay: Antagonist activity at mouse recombinant NR1/NR2B receptor expressed in frog oocytes assessed as inhibition of glutamate/glycine-induced current by two electrode voltage clamp method; type: functional, cell-based, Oocyte
Method in brief: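 Xenopus oocytes injected with 3–5 ng NR1 and 7–10 ng NR2 cRNA, kept in Barth's solution at 15 °C, recorded 2–7 d later at 23 °C under two-electrode voltage clamp at −40 mV. Bath was 90 NaCl, 1 KCl, 10 HEPES, 0.5 BaCl2 (mM), pH 7.4/7.6, plus 10 μM EDTA. Glutamate (50–100 μM) plus glycine 30 μM was applied, then 5–8 inhibitor concentrations. Leak-corrected; n = 11 oocytes from 2 frogs.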

Sequence of Glutamate NMDA receptor; Grin1/Grin2a (Q00959 whole entry, other chains not shown, the tested form may be a part): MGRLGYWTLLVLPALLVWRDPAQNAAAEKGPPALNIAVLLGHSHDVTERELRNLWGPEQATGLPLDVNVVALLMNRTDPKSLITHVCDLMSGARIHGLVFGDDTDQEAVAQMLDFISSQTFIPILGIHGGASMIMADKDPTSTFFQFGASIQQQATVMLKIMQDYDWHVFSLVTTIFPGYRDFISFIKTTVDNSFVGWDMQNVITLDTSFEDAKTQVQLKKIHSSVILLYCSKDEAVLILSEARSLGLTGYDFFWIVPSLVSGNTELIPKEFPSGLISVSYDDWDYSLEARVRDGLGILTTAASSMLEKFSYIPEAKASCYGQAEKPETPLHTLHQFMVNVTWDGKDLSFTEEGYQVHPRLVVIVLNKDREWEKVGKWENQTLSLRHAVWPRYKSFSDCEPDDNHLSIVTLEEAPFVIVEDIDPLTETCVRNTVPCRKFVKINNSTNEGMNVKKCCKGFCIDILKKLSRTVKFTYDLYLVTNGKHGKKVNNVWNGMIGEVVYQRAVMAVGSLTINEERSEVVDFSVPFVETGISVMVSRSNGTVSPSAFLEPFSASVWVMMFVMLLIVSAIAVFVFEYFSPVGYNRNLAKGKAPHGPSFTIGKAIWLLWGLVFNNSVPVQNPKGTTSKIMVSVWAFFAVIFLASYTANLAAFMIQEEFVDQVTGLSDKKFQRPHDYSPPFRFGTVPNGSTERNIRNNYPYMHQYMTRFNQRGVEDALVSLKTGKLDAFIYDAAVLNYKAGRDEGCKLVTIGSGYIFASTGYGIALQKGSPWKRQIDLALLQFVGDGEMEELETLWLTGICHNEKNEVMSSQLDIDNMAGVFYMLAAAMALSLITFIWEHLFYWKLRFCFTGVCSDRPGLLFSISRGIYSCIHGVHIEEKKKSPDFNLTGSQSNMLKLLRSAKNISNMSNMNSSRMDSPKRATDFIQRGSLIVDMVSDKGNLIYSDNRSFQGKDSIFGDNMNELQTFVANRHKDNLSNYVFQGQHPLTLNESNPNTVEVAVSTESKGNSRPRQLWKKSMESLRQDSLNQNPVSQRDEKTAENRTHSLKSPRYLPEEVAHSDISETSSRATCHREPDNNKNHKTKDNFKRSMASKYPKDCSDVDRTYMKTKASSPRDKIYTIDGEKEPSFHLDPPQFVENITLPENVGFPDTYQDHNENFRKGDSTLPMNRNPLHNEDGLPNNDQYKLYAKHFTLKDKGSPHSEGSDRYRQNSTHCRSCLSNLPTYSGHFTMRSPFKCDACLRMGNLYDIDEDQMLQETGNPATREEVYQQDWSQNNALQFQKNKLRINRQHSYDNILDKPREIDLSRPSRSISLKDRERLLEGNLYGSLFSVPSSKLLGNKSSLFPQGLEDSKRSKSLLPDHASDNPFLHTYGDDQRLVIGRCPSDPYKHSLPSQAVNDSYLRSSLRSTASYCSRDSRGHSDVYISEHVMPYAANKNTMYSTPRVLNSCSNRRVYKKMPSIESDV
Sequence of Glutamate receptor ionotropic, NMDA 2B (Mus musculus, UniProt P35438+Q01097, D101A) (Q01097 whole entry D101A, one chain of several): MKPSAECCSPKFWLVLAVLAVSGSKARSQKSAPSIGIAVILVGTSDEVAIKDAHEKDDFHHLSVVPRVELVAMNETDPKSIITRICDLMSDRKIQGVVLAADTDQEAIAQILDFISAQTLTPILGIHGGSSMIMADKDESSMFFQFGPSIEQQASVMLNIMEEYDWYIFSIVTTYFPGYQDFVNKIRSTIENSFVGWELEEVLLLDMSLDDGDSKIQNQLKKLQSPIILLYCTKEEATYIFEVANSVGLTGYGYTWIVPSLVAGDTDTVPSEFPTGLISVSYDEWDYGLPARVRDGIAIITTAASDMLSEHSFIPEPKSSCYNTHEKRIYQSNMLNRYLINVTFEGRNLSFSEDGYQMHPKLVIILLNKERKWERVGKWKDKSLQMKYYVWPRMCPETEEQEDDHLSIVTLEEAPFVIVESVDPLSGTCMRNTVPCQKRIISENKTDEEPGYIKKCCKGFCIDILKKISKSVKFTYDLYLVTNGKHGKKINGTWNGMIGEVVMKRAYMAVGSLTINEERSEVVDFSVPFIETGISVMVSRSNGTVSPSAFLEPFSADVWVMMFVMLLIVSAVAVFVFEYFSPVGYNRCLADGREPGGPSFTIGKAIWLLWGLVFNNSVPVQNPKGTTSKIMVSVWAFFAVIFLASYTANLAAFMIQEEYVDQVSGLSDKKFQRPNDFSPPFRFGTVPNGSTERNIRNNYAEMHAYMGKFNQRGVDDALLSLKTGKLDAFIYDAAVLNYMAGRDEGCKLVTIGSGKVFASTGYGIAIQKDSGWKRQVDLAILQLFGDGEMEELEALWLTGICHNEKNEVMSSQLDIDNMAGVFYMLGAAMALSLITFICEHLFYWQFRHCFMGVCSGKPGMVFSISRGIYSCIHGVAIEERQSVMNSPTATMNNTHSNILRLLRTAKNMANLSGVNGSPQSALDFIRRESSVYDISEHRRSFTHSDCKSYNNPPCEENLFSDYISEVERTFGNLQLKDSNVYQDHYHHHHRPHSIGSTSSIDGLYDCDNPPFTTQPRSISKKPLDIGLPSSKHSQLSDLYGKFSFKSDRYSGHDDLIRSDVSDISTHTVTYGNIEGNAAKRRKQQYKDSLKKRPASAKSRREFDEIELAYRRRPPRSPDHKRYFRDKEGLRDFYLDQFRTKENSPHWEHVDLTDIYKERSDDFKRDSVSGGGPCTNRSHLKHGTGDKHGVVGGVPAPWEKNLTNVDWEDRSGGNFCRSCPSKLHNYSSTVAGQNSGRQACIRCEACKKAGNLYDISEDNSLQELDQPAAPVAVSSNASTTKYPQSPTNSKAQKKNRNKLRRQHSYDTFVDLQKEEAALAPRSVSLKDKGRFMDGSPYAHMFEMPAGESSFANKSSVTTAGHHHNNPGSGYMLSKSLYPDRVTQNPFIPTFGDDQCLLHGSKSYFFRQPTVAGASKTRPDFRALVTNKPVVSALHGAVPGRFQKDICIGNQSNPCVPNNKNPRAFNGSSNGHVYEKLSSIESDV
Sequence of Glutamate NMDA receptor; Grin1/Grin2c (Q00961 whole entry, other chains not shown): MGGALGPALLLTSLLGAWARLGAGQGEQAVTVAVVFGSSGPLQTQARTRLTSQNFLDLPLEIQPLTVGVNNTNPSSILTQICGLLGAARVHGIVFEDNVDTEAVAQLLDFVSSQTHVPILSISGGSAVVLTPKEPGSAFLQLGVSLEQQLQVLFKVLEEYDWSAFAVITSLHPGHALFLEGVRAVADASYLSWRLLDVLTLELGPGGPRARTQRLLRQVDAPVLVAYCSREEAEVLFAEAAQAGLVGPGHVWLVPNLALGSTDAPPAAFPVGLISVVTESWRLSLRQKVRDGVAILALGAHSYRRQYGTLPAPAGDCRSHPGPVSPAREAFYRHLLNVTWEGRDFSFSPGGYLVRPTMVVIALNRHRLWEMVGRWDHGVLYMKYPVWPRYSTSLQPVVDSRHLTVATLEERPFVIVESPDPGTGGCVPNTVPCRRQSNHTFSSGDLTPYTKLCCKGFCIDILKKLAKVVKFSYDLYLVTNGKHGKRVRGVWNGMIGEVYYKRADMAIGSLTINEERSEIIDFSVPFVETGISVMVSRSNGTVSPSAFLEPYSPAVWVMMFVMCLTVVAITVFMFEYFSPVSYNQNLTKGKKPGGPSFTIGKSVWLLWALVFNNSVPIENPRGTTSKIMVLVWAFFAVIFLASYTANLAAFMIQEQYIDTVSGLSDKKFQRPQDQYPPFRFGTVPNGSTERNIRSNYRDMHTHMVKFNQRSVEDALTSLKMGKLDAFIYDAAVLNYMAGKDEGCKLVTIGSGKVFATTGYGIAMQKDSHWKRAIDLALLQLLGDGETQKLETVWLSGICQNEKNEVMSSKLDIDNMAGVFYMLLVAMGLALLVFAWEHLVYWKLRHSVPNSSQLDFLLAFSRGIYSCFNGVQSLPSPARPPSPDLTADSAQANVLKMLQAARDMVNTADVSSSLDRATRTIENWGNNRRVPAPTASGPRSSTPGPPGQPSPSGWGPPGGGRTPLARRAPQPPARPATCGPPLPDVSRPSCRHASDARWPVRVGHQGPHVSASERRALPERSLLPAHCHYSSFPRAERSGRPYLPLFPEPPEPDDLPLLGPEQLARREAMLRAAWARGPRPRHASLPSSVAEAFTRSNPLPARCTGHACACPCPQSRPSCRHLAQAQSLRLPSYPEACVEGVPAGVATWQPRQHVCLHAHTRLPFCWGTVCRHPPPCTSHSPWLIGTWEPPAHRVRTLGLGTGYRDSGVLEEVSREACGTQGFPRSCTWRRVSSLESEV
Sequence of Glutamate receptor 1 (Rattus norvegicus) (P19490 whole entry): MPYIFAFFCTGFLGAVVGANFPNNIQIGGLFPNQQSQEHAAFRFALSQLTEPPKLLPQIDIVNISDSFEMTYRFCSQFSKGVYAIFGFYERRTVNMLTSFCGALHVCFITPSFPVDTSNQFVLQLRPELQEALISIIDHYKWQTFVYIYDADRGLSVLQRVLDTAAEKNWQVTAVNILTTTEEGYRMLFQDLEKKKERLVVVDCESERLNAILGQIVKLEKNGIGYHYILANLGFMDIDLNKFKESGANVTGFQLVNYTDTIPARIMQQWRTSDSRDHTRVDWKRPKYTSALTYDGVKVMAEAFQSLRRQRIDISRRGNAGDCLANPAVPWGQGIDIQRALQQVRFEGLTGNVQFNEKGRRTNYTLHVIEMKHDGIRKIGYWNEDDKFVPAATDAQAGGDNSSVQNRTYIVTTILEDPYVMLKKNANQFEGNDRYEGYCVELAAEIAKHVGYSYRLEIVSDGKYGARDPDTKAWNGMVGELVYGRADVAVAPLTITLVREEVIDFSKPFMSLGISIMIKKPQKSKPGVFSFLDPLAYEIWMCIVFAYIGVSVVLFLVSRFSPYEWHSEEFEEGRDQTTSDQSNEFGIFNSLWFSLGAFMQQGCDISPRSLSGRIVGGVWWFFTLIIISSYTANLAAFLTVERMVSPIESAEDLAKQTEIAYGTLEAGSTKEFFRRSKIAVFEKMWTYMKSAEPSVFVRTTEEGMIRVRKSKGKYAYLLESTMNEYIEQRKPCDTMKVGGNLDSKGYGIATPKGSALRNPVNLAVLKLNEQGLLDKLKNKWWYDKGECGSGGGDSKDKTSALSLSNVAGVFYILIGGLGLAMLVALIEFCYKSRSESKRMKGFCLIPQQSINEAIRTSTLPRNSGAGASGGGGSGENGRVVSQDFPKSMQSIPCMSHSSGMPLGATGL

SMILES: CS(=O)(=O)Nc1ccc(OCC(=O)NCCNc2ccc(Cl)c(Cl)c2)cc1
- inhibition [1]: 78%
- IC50 [2]: 82 µM
- IC50 [3]: 58 µM
- inhibition [4]: inactive
- inhibition [5]: inactive
- inhibition [6]: Active
- IC50 [7]: 0.057 µM
- IC50 [8]: 563 µM
- IC50 [9]: 52 µM
- IC50 [10]: 0.057 µM
- % response [11]: 91%
- Ki [12]: 0.119 µM
- IC50 [13]: 0.036 µM
